In ChEMBL document CHEMBL1800020, “Synthesis, conformation and biology of naphthoxylosides” (Bioorg Med Chem, 2011):
pEC50: −log10 of the molar value. Calls of active or inactive are those of the source. The calls are words filed in the database; no cut-off is given here.

Key:
[1] = system: HCC70; assay: Induction of glycosaminoglycan chains priming from beta-D-xylopyranoside in human HCC70 cells using [35S]-Sulfate after 30 mins by beta counting; type: functional, cell-based
Summary of the method: (§1)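 Confluent monolayers incubated with xylosides in low-sulfate labeling medium with 2 mM glutamine and 20 µCi/mL [35S]sulfate; xylosides diluted from 20 mM stocks in Me2SO/water 1:1. Medium collected, labeled polyanions captured on DEAE-cellulose, free primed GAG chains separated from PG on Octyl-Sepharose. Ethanol-precipitated, sized by Superose 6 gel-permeation FPLC, radioactivity counted by beta counter.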

[2] = system: HCC70; assay: Antiproliferative activity against human HCC70 cells after 96 hrs by crystal violet staining method; type: functional; settings: read-out: ED50 (the source's name)
Summary of the method: (§2)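 Normal breast fibroblasts (CCD-1095Sk) or HCC70 breast carcinoma cells seeded at 5000 cells/well, in MEM or RPMI-1640 with 10% fetal calf serum. After 24 h, switched to serum-free Ham's F-12 with insulin (10 µg/mL) and transferrin (25 µg/mL) plus increasing xyloside concentrations, 96 h total. Fixed in 1% glutaraldehyde, stained with 0.1% crystal violet, lysed in 1% Triton X-100, read at A600. ED50 taken from % of untreated growth.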

[3] = Antiproliferative activity against human CCD-1095SK cells after 96 hrs by crystal violet staining method; type: cell-based; settings: for GI50 at 96 h: CCD-1095SK cells, read-out: ED50; summary of the method: as §2
[4] = system: CCD-1095SK; assay: Induction of glycosaminoglycan chains priming in human CCD-1095SK cells using [35S]-Sulfate after 30 mins by beta counting; type: functional, cell-based; summary of the method: as §1
[5] = system: HCC70; assay: Inhibition of endogenous proteoglycans production in human HCC70 cells at 0.1 mM; type: functional
[6] = system: HCC70; assay: Inhibition of glycosaminoglycan chains priming from beta-D-xylopyranoside in human HCC70 cells at 0.1 mM; type: functional

CO[C@@H]1CO[C@@H](Oc2ccc3ccccc3c2)[C@H](O)[C@H]1O
Activity [1]: inactive | pEC50 ([2]; Homo sapiens, HCC70, 96 h): 3.87 | GI50 at 96 h [3]: 93 µM | Activity [4]: inactive

O[C@@H]1[C@@H](O)[C@H](Oc2ccc3ccccc3c2)OC[C@H]1O (stereo in doubt; 1b)
Activity [1]: Active | pEC50 [2]: 4.04 | GI50 ([3]; ccd-1095sk, 96 h, read-out: ED50 (the source's name)): 243 µM | Activity [4]: Active

O[C@@H]1[C@@H](O)[C@H](Oc2ccc3ccccc3c2)OC[C@H]1F
Activity [1]: inactive | pEC50 ([2]; Homo sapiens, HCC70, 96 h): 4.43 | GI50 at 96 h [3]: 32 µM | Activity [4]: inactive | inhibition at 100 µM [5]: 33% | inhibition at 100 µM [6]: 23%

O[C@H]1[C@H](Oc2ccc3ccccc3c2)OCC[C@@H]1O
Activity [1]: inactive | pEC50 ([2]; Homo sapiens, HCC70, 96 h): 3.55 | GI50 at 96 h [3]: 285 µM | Activity [4]: inactive | inhibition at 100 µM [5]: 24%

Oc1ccc2cc(O[C@@H]3OC[C@@H](O)[C@H](O)[C@H]3O)ccc2c1
Activity [1]: Active | Activity [4]: Active

CO[C@H]1[C@H](Oc2ccc3ccccc3c2)OC[C@@H](O)[C@@H]1O
Activity [1]: inactive | pEC50 ([2]; Homo sapiens, HCC70, 96 h): 3.90 | GI50 at 96 h [3]: 55 µM | Activity [4]: inactive

CO[C@@H]1[C@@H](O)[C@H](Oc2ccc3ccccc3c2)OC[C@H]1O
Activity [1]: inactive | pEC50 ([2]; Homo sapiens, HCC70, 96 h): 3.84 | GI50 at 96 h [3]: 17 µM | Activity [4]: inactive

O[C@@H]1[C@@H](F)[C@H](Oc2ccc3ccccc3c2)OC[C@H]1O
Activity [1]: inactive | pEC50 ([2]; Homo sapiens, HCC70, 96 h): 4.66 | GI50 at 96 h [3]: 12 µM | Activity [4]: inactive

O[C@@H]1CO[C@@H](Oc2ccc3ccccc3c2)[C@H](O)C1
Activity [1]: inactive | pEC50 ([2]; Homo sapiens, HCC70, 96 h): 3.75 | GI50 at 96 h [3]: 79 µM | Activity [4]: inactive

O[C@H]1[C@H](Oc2ccc3ccccc3c2)OC[C@@H](O)[C@@H]1F
Activity [1]: inactive | pEC50 ([2]; Homo sapiens, HCC70, 96 h): 4.03 | GI50 at 96 h [3]: 72 µM | Activity [4]: inactive

O[C@H]1[C@H](Oc2ccc3ccccc3c2)OC[C@@H](O)[C@H]1O
Activity [1]: inactive | pEC50 ([2]; Homo sapiens, HCC70, 96 h): 3.75 | GI50 at 96 h [3]: 182 µM | Activity [4]: inactive

O[C@@H]1[C@@H](O)[C@H](Oc2ccc3ccccc3c2)OC[C@@H]1O
Activity [1]: inactive | pEC50 ([2]; Homo sapiens, HCC70, 96 h): 3.43 | GI50 at 96 h [3]: 48 µM | Activity [4]: inactive

O[C@@H]1CO[C@@H](Oc2ccc3ccccc3c2)C[C@H]1O
Activity [1]: inactive | pEC50 ([2]; Homo sapiens, HCC70, 96 h): 3.64 | GI50 at 96 h [3]: 19 µM | Activity [4]: inactive
